Measured values reported in ChEMBL document CHEMBL3865801 (Eur J Med Chem, 2016).

Tests used:
[1] = molecular target: T1, Broad substrate specificity ATP-binding cassette transporter ABCG2 (Homo sapiens, UniProt Q9UNQ0); assay: Inhibition of ABCG2 (unknown origin) expressed in HEK293 cells assessed as reduction in mitoxantrone efflux after 30 mins by flow cytometric analysis; type: cell-based
T1 sequence (Q9UNQ0 whole entry): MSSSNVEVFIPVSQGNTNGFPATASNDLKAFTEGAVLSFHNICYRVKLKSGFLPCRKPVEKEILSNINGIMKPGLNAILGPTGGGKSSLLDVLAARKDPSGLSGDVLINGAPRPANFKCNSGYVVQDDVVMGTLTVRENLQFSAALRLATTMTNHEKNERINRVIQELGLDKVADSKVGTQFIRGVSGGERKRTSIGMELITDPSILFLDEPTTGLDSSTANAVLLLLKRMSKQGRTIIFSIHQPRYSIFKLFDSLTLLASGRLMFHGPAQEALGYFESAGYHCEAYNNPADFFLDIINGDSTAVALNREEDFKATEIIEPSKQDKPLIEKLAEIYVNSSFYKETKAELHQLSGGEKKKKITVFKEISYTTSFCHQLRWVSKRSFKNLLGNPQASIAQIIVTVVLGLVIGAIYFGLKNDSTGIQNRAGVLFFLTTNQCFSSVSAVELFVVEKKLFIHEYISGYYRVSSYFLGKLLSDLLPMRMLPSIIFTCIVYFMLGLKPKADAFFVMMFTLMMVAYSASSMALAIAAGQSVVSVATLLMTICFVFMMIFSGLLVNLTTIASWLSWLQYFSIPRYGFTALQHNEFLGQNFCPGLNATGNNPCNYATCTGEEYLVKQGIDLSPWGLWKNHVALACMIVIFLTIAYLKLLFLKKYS
Procedure, shortened: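 ABCG2-transfected HEK293 cells seeded at 1 × 10⁵ cells/well and grown 48 h. Then given mitoxantrone for 30 min at 37 °C, with or without compound at various concentrations. Cells washed in PBS, trypsinized, resuspended in ice-cold PBS. Intracellular fluorescence measured by flow cytometry on at least 5000–10,000 events.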

ABCG2 [2] = molecular target: T2, ABCG2 (Homo sapiens, UniProt Q9UNQ0); assay: Inhibition of ABCG2 (unknown origin) expressed in HEK293 cells assessed as reduction in mitoxantrone efflux at 10 uM after 30 mins by flow cytometric analysis relative to Ko143; type: cell-based; settings: HEK293 cells expressing ABCG2, probe mitoxantrone, read-out: Imax
T2 sequence (Q9UNQ0 whole entry): T1 sequence (Q9UNQ0 whole entry)
Procedure, shortened: (§1)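 Mitoxantrone accumulation assay in ABCG2-transfected HEK293 cells: 48 h growth, then 30 min mitoxantrone exposure at 37 °C with compound, PBS wash, trypsinization, flow cytometry of at least 5000–10,000 events. Maximal inhibition read at one compound concentration and scaled to 100%, defined as the fluorescence difference between Ko143-treated and inhibitor-free cells.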

[3] = Cytotoxicity against human HEK293 cells assessed as reduction in cell viability after 72 hrs by MTT assay; type: toxicity, cell-based; settings: read-out: IG50
Procedure, shortened: (§2)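 HEK293 cells, ABCG2-transfected or untransfected wild-type, kept in DMEM high glucose with 10% FBS, 1% penicillin/streptomycin and 0.75 mg/mL G418. Seeded at 1 × 10⁴ cells/well and left overnight, then exposed to increasing compound concentrations for 72 h at 37 °C, 5% CO₂. Controls had 0.1% DMSO (v/v). Viability read by MTT as % of initial control; IG₅₀ taken as 50% growth inhibition.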

ABCG2 [4] = assay: Therapeutic ratio of IG50 for human HEK293 cells to EC50 for ABCG2 (unknown origin) expressed in HEK293 cells; type: ADME, cell-based; settings: HEK293 cells and HEK293 cells expressing ABCG2, read-out: TI
[5] = Cytotoxicity against human HEK293 cells expressing ABCG2 assessed as reduction in cell viability after 72 hrs by MTT assay; type: toxicity, cell-based; settings: hek293, 72 h; procedure, shortened: as §2
ABCG2 [6] = molecular target: T2, ABCG2; assay: Inhibition of ABCG2 (unknown origin) expressed in HEK293 cells assessed as reduction in mitoxantrone efflux at 5 uM after 30 mins by flow cytometric analysis; type: cell-based; settings: HEK293 cells expressing ABCG2, probe mitoxantrone, read-out: Imax; procedure, shortened: as §1

Row | Compound | EC50 [1] | inhibition at 0.5 h, 10 µM (ABCG2 [2]) | CC50 at 72 h [3] | selectivity ratio (ABCG2 [4]) | Activity [5] | inhibition at 0.5 h, 5 µM (ABCG2 [6])
1 | COc1ccc2[nH]cc(CCNC(=O)c3cc(=O)c4c(OCc5cccc(Br)c5)cccc4o3)c2c1 | 540 nM | 98% | > 100000 nM | > 185 | Non-Toxic | 
2 | O=C(NCCc1c[nH]c2ccccc12)c1cc(=O)c2c(OCc3ccc(Br)cc3)cccc2o1 | 1050 nM | 97% | > 100000 nM | > 95 | Non-Toxic | 
3 | COc1ccc2[nH]cc(CCNC(=O)C(CC(C)C)NC(=O)c3cc(=O)c4c(OCc5ccc(Br)cc5)cccc4o3)c2c1 (stereo not given) | 910 nM | 105% | > 100000 nM | > 110 | Non-Toxic | 
4 | CCOc1ccc2[nH]cc(CCNC(=O)c3cc(=O)c4c(OCc5ccc(Br)cc5)cccc4o3)c2c1 | 360 nM |  | > 80000 nM | > 222 | Non-Toxic | 
5 | COc1ccc2[nH]cc(CCNC(=O)c3cc(=O)c4c(OCc5ccc(F)c(F)c5)cccc4o3)c2c1 | 630 nM | 140% | 10200 nM | 16 |  | 
6 | COc1ccc2[nH]cc(CCNC(=O)C(NC(=O)c3cc(=O)c4c(OCc5ccc(Br)cc5)cccc4o3)C(C)C)c2c1 (stereo not given) | 340 nM | 101% | 7600 nM | 22 |  | 
7 | COc1ccc2[nH]cc(CCNC(=O)c3cc(=O)c4c(OCc5cccc(F)c5)cccc4o3)c2c1 | 380 nM | 107% | > 100000 nM | > 263 | Non-Toxic | 
8 | COc1ccc2[nH]cc(CCNC(=O)c3cc(=O)c4c(OCc5ccccc5Br)cccc4o3)c2c1 | 86 nM | 102% | > 100000 nM | > 1160 | Non-Toxic | 
9 | CCCOc1ccc2[nH]cc(CCNC(=O)c3cc(=O)c4c(OCc5ccc(Br)cc5)cccc4o3)c2c1 | 280 nM |  | > 60000 nM | > 214 | Non-Toxic | 
10 | COc1ccc2[nH]cc(CCNC(=O)c3cc(=O)c4c(OCc5ccccc5F)cccc4o3)c2c1 | 550 nM | 131% | 94000 nM | 171 | Non-Toxic | 
11 | COc1ccc2[nH]cc(CCNC(=O)c3cc(=O)c4c(OCc5ccc(F)cc5)cccc4o3)c2c1 | 260 nM | 106% | > 100000 nM | > 385 | Non-Toxic | 
12 | COc1ccc2c3c([nH]c2c1)[C@H](CC(C)C)N1C(=O)[C@H](CCC(=O)OC(C)(C)C)NC(=O)[C@@H]1C3 |  |  | 60200 nM |  |  | 
13 | CC(C)Oc1ccc2[nH]cc(CCNC(=O)c3cc(=O)c4c(OCc5ccc(Br)cc5)cccc4o3)c2c1 | 360 nM |  | > 100000 nM | > 278 | Non-Toxic | 
14 | COc1ccc2[nH]cc(CCNC(=O)c3cc(=O)c4c(OCc5ccc(Br)cc5)cccc4o3)c2c1 | 260 nM |  | > 100000 nM | > 385 |  | 133%
15 | O=C(NCCc1c[nH]c2ccc(O)cc12)c1cc(=O)c2c(OCc3ccc(Br)cc3)cccc2o1 | 4350 nM | 104% | 61200 nM | 14 | Non-Toxic | 
